{"source": "paper PMC6832743", "about": "(ACS nano, 2019)", "key": {"[1]": {"test_system": "Mouse bone marrow-derived dendritic cells (BMDCs)", "experiment": "BMDC activation", "assay_type": "cell-based", "settings": "6 h incubation + 18 h fresh medium, flow cytometry", "outline": "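Immature mouse bone marrow-derived DCs plated at 2 × 10^6 cells per well and held overnight. Cells exposed for 6 h to free adjuvant, free photosensitizer or adjuvant/photosensitizer-loaded mesoporous silica nanoparticles. Medium then replaced and incubation continued for 18 h. Cells harvested, stained with fluorophore-labelled anti-CD40, anti-CD80 and anti-CD86, and analysed by flow cytometry, gating live intact cells only.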"}, "[2]": {"experiment": "UV-vis absorption / aqueous solubility of Ce6", "assay_type": "physicochemical", "settings": "Ce6 diluted in PBS; ~660 nm absorption peak absent"}, "[3]": {"test_system": "Mouse bone marrow-derived dendritic cells (BMDCs)", "experiment": "BMDC cytokine secretion", "assay_type": "cell-based", "settings": "6 h incubation + 18 h fresh medium, ELISA", "outline": "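Immature mouse bone marrow-derived DCs plated at 2 × 10^6 cells per well and held overnight. Cells exposed for 6 h to free adjuvant, free photosensitizer or loaded mesoporous silica nanoparticles. Medium exchanged for fresh medium and incubation continued for 18 h. Culture medium then collected and IL-12p70 and TNF-α measured with ELISA kits.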"}}, "data": [{"molecule": "C=Cc1c(C)c2cc3nc(c(CC(=O)O)c4[nH]c(cc5nc(cc1[nH]2)C(C)=C5CC)c(C)c4C(=O)O)[C@@H](CCC(=O)O)[C@@H]3C", "note": "[Ce6, chlorin e6]", "values": [{"measurement": "DC maturation (expression levels of CD40, CD80, CD86)", "setting": "[1]", "result": "no obvious signs of DC maturation"}, {"measurement": "aqueous solubility", "setting": "[2]", "result": "poor aqueous solubility"}, {"measurement": "secretion of IL-12p70 and TNF-α", "setting": "[3]", "result": "did not secrete any detectable levels"}]}, {"molecule": "CSSASMTNMELM [Adpgk]", "values": [{"measurement": "DC maturation (expression levels of CD40, CD80, CD86)", "setting": "[1]", "result": "no obvious signs of DC maturation"}, {"measurement": "secretion of IL-12p70 and TNF-α", "setting": "[3]", "result": "did not secrete any detectable levels"}]}]}
